In ChEMBL document CHEMBL1143415, “Differential fungicidal activities of amphotericin B and voriconazole against Aspergillus species determined by microbroth methodology” (Antimicrob Agents Chemother, 2007):
Values after ≈ are worked out from the molar mass of the structure shown.

Key:
Aspergillus terreus [1] = experiment: Antifungal activity against Aspergillus terreus ATCC MYA-3633 after 48 hrs by CLSI M38-A microdilution method; assay type: functional
In short: (§1)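 CLSI M38-A broth microdilution. Conidia came from 5–7 d potato dextrose agar slants at 35°C, suspended in saline with 0.025% Tween 20 and counted by hemacytometer. Final inoculum was 0.5×10^4 to 5×10^4 CFU/ml in RPMI 1640 with MOPS, pH 7.0. Final drug ranges: amphotericin B 0.015–16 mg/liter, voriconazole 0.008–8 mg/liter. Plates ran 48 h at 37°C. MIC = lowest concentration with no visible growth. Duplicate plates; experiments done twice.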

Aspergillus fumigatus [2] = experiment: Antifungal activity against Aspergillus fumigatus isolate at 100 CFU infectious rate after 24 hrs by culture-based CFU method; assay type: functional
In short: (§2)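 Done after the 48 h M38-A MIC plates. Clear wells and the 0.5× MIC well were pipetted five times, and 20 μl or 100 μl was subcultured on Sabouraud dextrose agar for 24–48 h at 37°C before CFU counting. MFC = lowest concentration giving no growth for each volume.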

Aspergillus flavus [3] = experiment: Antifungal activity against Aspergillus flavus isolate at 100 CFU infectious rate after 24 hrs by culture-based CFU method; assay type: functional; in short: as §2
Aspergillus terreus [4] = experiment: Antifungal activity against Aspergillus terreus isolate after 8 hrs by microbroth colorimetric XTT method relative to control; assay type: functional
Aspergillus fumigatus [5] = experiment: Antifungal activity against Aspergillus fumigatus isolate at 20 CFU infectious rate after 24 hrs by culture-based CFU method; assay type: functional; in short: as §2
Aspergillus terreus [6] = experiment: Antifungal activity against Aspergillus terreus ATCC MYA-3633 after 24 to 48 hrs by culture-based CFU method; assay type: functional; in short: as §2
Aspergillus flavus [7] = experiment: Antifungal activity against Aspergillus flavus isolate at 20 CFU infectious rate after 24 hrs by culture-based CFU method; assay type: functional; in short: as §2
Aspergillus fumigatus [8] = experiment: Antifungal activity against Aspergillus fumigatus isolate after 8 hrs by microbroth colorimetric XTT method relative to control; assay type: functional
Aspergillus flavus [9] = experiment: Ratio of MFC for Aspergillus flavus isolate to MIC for Aspergillus flavus isolate; assay type: functional
In short: (§3)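 Per-isolate ratio of the XTT-based MFC (24 h post-wash regrowth, absorbance cutoff 0.01) to the 48 h CLSI M38-A MIC, taken as the median of two replicate experiments. A ratio of ≤4 was counted fungicidal and >4 fungistatic.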

Aspergillus terreus [10] = experiment: Antifungal activity against Aspergillus terreus isolate after 24 hrs by microbroth colorimetric XTT method; assay type: functional, organism-based
In short: (§4)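 Done after the 48 h M38-A MIC plates. Clear wells and the 0.5× MIC well were aspirated, washed twice with 37°C saline, refilled with fresh RPMI, then incubated 24 h at 37°C. XTT (0.1 mg/ml) with menadione (25 μM), both final, was added for 2 h. A450/630 was read minus background from conidia-free wells. MFC = lowest concentration with absorbance <0.01, a cutoff set by ROC against microscopic growth.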

Aspergillus fumigatus [11] = experiment: Antifungal activity against Aspergillus fumigatus ATCC MYA-3626 after 24 to 48 hrs by culture-based CFU method; assay type: functional; in short: as §2
Aspergillus terreus [12] = experiment: Antifungal activity against Aspergillus terreus isolate after 48 hrs by CLSI M38-A microdilution method; assay type: functional; in short: as §1
Aspergillus flavus [13] = experiment: Antifungal activity against Aspergillus flavus isolate after 24 hrs by microbroth colorimetric XTT method; assay type: functional, organism-based; in short: as §4
Aspergillus flavus [14] = experiment: Antifungal activity against Aspergillus flavus ATCC MYA-3631 after 48 hrs by CLSI M38-A microdilution method; assay type: functional; in short: as §1
Aspergillus fumigatus [15] = experiment: Antifungal activity against Aspergillus fumigatus isolate after 48 hrs by CLSI M38-A microdilution method; assay type: functional
In short: (§5)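 CLSI M38-A broth microdilution in RPMI 1640 (L-glutamine, no bicarbonate, 0.165 M MOPS, pH 7.0). Conidia come from potato dextrose agar slants grown 5 to 7 days at 35°C, suspended in saline with 0.025% Tween 20 and counted by hemacytometer. Final inoculum 0.5 × 10^4 to 5 × 10^4 CFU/ml. Twofold dilutions in flat-bottom plates, 37°C for 48 h. MIC is the lowest concentration with no visible growth. Duplicate plates, two experiments.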

Aspergillus terreus [16] = experiment: Antifungal activity against Aspergillus terreus ATCC MYA-3633 after 24 hrs by microbroth colorimetric XTT method; assay type: functional; in short: as §4
Aspergillus flavus [17] = experiment: Antifungal activity against Aspergillus flavus isolate after 48 hrs by CLSI M38-A microdilution method; assay type: functional; in short: as §1
Aspergillus flavus [18] = experiment: Antifungal activity against Aspergillus flavus ATCC MYA-3631 after 24 hrs by microbroth colorimetric XTT method; assay type: functional; in short: as §4
Aspergillus fumigatus [19] = experiment: Antifungal activity against Aspergillus fumigatus isolate after 24 hrs by microbroth colorimetric XTT method; assay type: functional, organism-based; in short: as §4
Aspergillus flavus [20] = experiment: Antifungal activity against Aspergillus flavus ATCC MYA-3631 after 24 to 48 hrs by culture-based CFU method; assay type: functional; in short: as §2
Aspergillus flavus [21] = experiment: Antifungal activity against Aspergillus flavus isolate after 8 hrs by microbroth colorimetric XTT method relative to control; assay type: functional
Aspergillus terreus [22] = experiment: Antifungal activity against Aspergillus terreus isolate at 20 CFU infectious rate after 24 hrs by culture-based CFU method; assay type: functional; in short: as §2
Aspergillus fumigatus [23] = experiment: Antifungal activity against Aspergillus fumigatus ATCC MYA-3626 after 48 hrs by CLSI M38-A microdilution method; assay type: functional; in short: as §5
Aspergillus fumigatus [24] = experiment: Antifungal activity against Aspergillus fumigatus ATCC MYA-3626 after 24 hrs by microbroth colorimetric XTT method; assay type: functional; in short: as §4
Aspergillus terreus [25] = experiment: Ratio of MFC for Aspergillus terreus isolate to MIC for Aspergillus terreus isolate; assay type: functional; in short: as §3
Aspergillus fumigatus [26] = experiment: Ratio of MFC for Aspergillus fumigatus isolate to MIC for Aspergillus fumigatus isolate; assay type: functional; in short: as §3
Aspergillus terreus [27] = experiment: Antifungal activity against Aspergillus terreus isolate at 100 CFU infectious rate after 24 hrs by culture-based CFU method; assay type: functional; in short: as §2
Aspergillus terreus [28] = experiment: Antifungal activity against Aspergillus terreus isolate after 6 to 8 hrs by microbroth colorimetric XTT method relative to control; assay type: functional
Aspergillus fumigatus [29] = experiment: Antifungal activity against Aspergillus fumigatus isolate after 6 to 8 hrs by microbroth colorimetric XTT method relative to control; assay type: functional
Aspergillus flavus [30] = experiment: Antifungal activity against Aspergillus flavus isolate after 48 hrs by NCCLS M38-A broth microdilution method; assay type: functional; in short: as §1
Aspergillus flavus [31] = experiment: Antifungal activity against Aspergillus flavus isolate after 6 to 8 hrs by microbroth colorimetric XTT method relative to control; assay type: functional
Aspergillus fumigatus [32] = experiment: Antifungal activity against Aspergillus fumigatus isolate after 48 hrs by NCCLS M38-A broth microdilution method; assay type: functional; in short: as §1

| Structure (SMILES) | MIC (Aspergillus terreus [1]) | MFC (Aspergillus fumigatus [2]) | MFC (Aspergillus flavus [3]) | MFC (Aspergillus fumigatus [5]) | MFC (Aspergillus terreus [6]) | MFC (Aspergillus flavus [7]) | MFC/MIC ratio (Aspergillus flavus [9]) | EC50 (Aspergillus terreus [10]) | MFC (Aspergillus terreus [10]) | MFC (Aspergillus fumigatus [11]) | MIC (Aspergillus terreus [12]) | EC50 (Aspergillus flavus [13]) | MFC (Aspergillus flavus [13]) | MIC (Aspergillus flavus [14]) | MIC (Aspergillus fumigatus [15]) | MFC (Aspergillus terreus [16]) | MIC (Aspergillus flavus [17]) | MFC (Aspergillus flavus [18]) | EC50 (Aspergillus fumigatus [19]) | MFC (Aspergillus fumigatus [19]) | other results |
| --- | --- | --- | --- | --- | --- | --- | --- | --- | --- | --- | --- | --- | --- | --- | --- | --- | --- | --- | --- | --- | --- |
| C[C@@H]1[C@H](O)[C@@H](C)/C=C/C=C/C=C/C=C/C=C/C=C/C=C/[C@H](O[C@@H]2O[C@H](C)[C@@H](O)[C@H](N)[C@@H]2O)C[C@@H]2O[C@](O)(C[C@@H](O)C[C@@H](O)[C@H](O)CC[C@@H](O)C[C@@H](O)CC(=O)O[C@H]1C)C[C@H](O)[C@H]2C(=O)O [AMPHOTERICIN B] | 2 µg/mL (≈ 2.16 µM) | 2 µg/mL (≈ 2.16 µM) | 2 µg/mL (≈ 2.16 µM) | 1 µg/mL (≈ 1.08 µM) | > 2 µg/mL | 1 µg/mL (≈ 1.08 µM) | 2 | 9.55 µg/mL (≈ 10.3 µM) | > 16 µg/mL | 1 µg/mL (≈ 1.08 µM) | 2 µg/mL (≈ 2.16 µM) | 1.1 µg/mL (≈ 1.19 µM) | 2 µg/mL (≈ 2.16 µM) | 1 µg/mL (≈ 1.08 µM) | 1 µg/mL (≈ 1.08 µM) | > 16 µg/mL | 1 µg/mL (≈ 1.08 µM) | 2 µg/mL (≈ 2.16 µM) | 0.95 µg/mL (≈ 1.03 µM) | 1 µg/mL (≈ 1.08 µM) | Activity (Aspergillus terreus [4]): 3%; Activity (Aspergillus fumigatus [8]): 16%; MFC (Aspergillus flavus [20]): 1 µg/mL (≈ 1.08 µM); Activity (Aspergillus flavus [21]): 3%; MFC (Aspergillus terreus [22]): > 16 µg/mL; MIC (Aspergillus fumigatus [23]): 1 µg/mL (≈ 1.08 µM); MFC (Aspergillus fumigatus [24]): 1 µg/mL (≈ 1.08 µM); MFC/MIC ratio (Aspergillus terreus [25]): 16; MFC/MIC ratio (Aspergillus fumigatus [26]): 2; MFC (Aspergillus terreus [27]): > 16 µg/mL |
| C[C@@H](c1ncncc1F)[C@](O)(Cn1cncn1)c1ccc(F)cc1F [VORICONAZOLE] | 0.5 µg/mL (≈ 1.43 µM) | > 8 µg/mL | 1 µg/mL (≈ 2.86 µM) | 2 µg/mL (≈ 5.73 µM) | 2 µg/mL (≈ 5.73 µM) | 0.5 µg/mL (≈ 1.43 µM) | 4 | 11.7 µg/mL (≈ 33.5 µM) | > 8 µg/mL | > 4 µg/mL | 1 µg/mL (≈ 2.86 µM) | 1.96 µg/mL (≈ 5.61 µM) | 4 µg/mL (≈ 11.5 µM) | 0.5 µg/mL (≈ 1.43 µM) | 0.5 µg/mL (≈ 1.43 µM) | > 8 µg/mL | 0.5 µg/mL (≈ 1.43 µM) | > 4 µg/mL | 2.34 µg/mL (≈ 6.7 µM) | > 8 µg/mL | Activity (Aspergillus terreus [28]): 36%; Activity (Aspergillus fumigatus [29]): 14%; MFC90 (Aspergillus flavus [30]): 0.25 µg/mL (≈ 0.716 µM); Activity (Aspergillus flavus [31]): 16%; MFC (Aspergillus flavus [20]): 0.5 µg/mL (≈ 1.43 µM); MFC (Aspergillus terreus [22]): 8 µg/mL (≈ 22.9 µM); MIC (Aspergillus fumigatus [23]): 1 µg/mL (≈ 2.86 µM); MFC (Aspergillus fumigatus [24]): > 8 µg/mL; MFC/MIC ratio (Aspergillus terreus [25]): 8; MFC/MIC ratio (Aspergillus fumigatus [26]): > 16; MFC90 (Aspergillus fumigatus [32]): 0.25 µg/mL (≈ 0.716 µM); MFC (Aspergillus terreus [27]): > 8 µg/mL |
